Consider 19 compounds from ChEMBL document CHEMBL1126276, “Synthesis and antimalarial properties of 1-imino derivatives of 7-chloro-3-substituted-3,4-dihydro-1,9(2H,10H)-acridinediones and related structures” (J Med Chem, 1992).

In series [1] the test system is Plasmodium berghei. The experiment in a line: Antimalarial activity was measured against mice (Mus musculus) infected with Plasmodium berghei by subcutaneous administration of 160 mg/kg dose. Format: organism-based. Also on record: dose 160 mg/kg, route subcutaneous. To be noted: in vivo, sc. Summed up:
(§1)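 […] in mice infected with a normal drug-sensitive P. berghei strain. Compound dissolved or suspended in sesame or peanut oil, given as a single subcutaneous dose 72 h postinfection.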

For series [2], the system named is Plasmodium berghei. The experiment in a line: (§2) Antimalarial activity in Plasmodium berghei infected mice (Mus musculus) after 40 mg/kg subcutaneous dose. Format: functional. The essentials: as §1
Series [3] relates to Plasmodium berghei. Nature of the series: Antimalarial activity was measured against mice (Mus musculus) infected with Plasmodium berghei by subcutaneous administration of 640 mg/kg dose. Format: organism-based. Also on record: dose 640 mg/kg, route subcutaneous. To be noted: in vivo, sc. Summed up: as §1
The test system of series [4] is Plasmodium berghei. Nature of the series: (§3) Antimalarial activity in Plasmodium berghei infected mice (Mus musculus) after 80 mg/kg subcutaneous dose. Format: functional. Summed up: as §1
Series [5] concerns Plasmodium berghei. The experiment in a line: Antimalarial activity in Plasmodium berghei infected mice (Mus musculus) after subcutaneous 160 mg/kg dose. Type of series: functional. The essentials: (§4)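 Normal drug-sensitive P. berghei strain in mice. Compound dissolved or suspended in sesame or peanut oil, given parenterally as a single subcutaneous dose 72 h postinfection.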

Series [6] relates to Plasmodium berghei. Nature of the series: Antimalarial activity was measured against mice (Mus musculus) infected with Plasmodium berghei by subcutaneous administration of 320 mg/kg dose. The settings on record: in vivo, sc. Format: organism-based. Details: dose 320 mg/kg, route subcutaneous. The essentials:
as §1

Series [7] concerns Plasmodium berghei. The description is as §2. Format: functional. The essentials:
as §4
This is another data set of the same source.

In series [8] the test system is Plasmodium berghei. Nature of the series: Antimalarial activity Plasmodium berghei infected mice (Mus musculus) after 640 mg/kg subcutaneous dose. Format: functional. Summed up:
as §1

Series [9] concerns Plasmodium berghei. The experiment in a line: Antimalarial activity in Plasmodium berghei infected mice (Mus musculus) after 160 mg/kg subcutaneous dose. Format: functional. The essentials:
as §1

For series [10], the system named is Plasmodium berghei. The experiment in a line: (§5) Antimalarial activity in Plasmodium berghei infected mice (Mus musculus) after 20 mg/kg subcutaneous dose. Format: functional. The essentials: as §4
Series [11] has as its system Plasmodium berghei. The series is described as §5. Format: functional. The essentials:
as §1
The source holds these as a separate data set.

The subject of series [12] is Plasmodium berghei. The experiment in a line: Antimalarial activity in Plasmodium berghei infected mice (Mus musculus) after subcutaneous 640 mg/kg dose. Format: functional. The essentials: as §4
For series [13], the system named is Plasmodium berghei. Nature of the series: Antimalarial activity in Plasmodium berghei infected mice (Mus musculus) after subcutaneous 320 mg/kg dose. Type of series: functional. Summed up: as §4
For series [14], the system named is Plasmodium berghei. Described as §3. Type of series: functional. Summed up: as §4
This is another data set of the same source.

For series [15], the system named is Plasmodium berghei. The experiment in a line: Antimalarial activity in Plasmodium berghei infected mice (Mus musculus) after 320 mg/kg subcutaneous dose. Type of series: functional. The essentials:
as §1

As for `O=c1c2c(n(O)c3ccc(Cl)cc13)CC(c1cccc(C(F)(F)F)c1)C/C2=N\CCCCCCN1CCCCC1` (centres undefined), the “No. of toxic deaths” value came to 3 in series [1], 5 in series [3] and 5 in [6]. Besides, the “Delta mean survival time” value in [2] is listed as 4; in series [4] it was 6.4. Besides, the “No. of cured mice” value in series [5] was 2.

Turning to `CN(C)CCC/N=C1\CC(c2ccc(C(F)(F)F)cc2)Cc2nc3ccc(F)cc3c(O)c21` (centres undefined), the “No. of toxic deaths” value in series [1] was 4; in series [3], 5. In series [2], the “Delta mean survival time” value is recorded as 14.9. In addition, the entries for the “No. of cured mice” value in series [5] and in series [7] were 1 and 4, respectively.

For `O=C(O)c1ccc(C2CC(=O)c3c(n(O)c4ccc(Cl)cc4c3=O)C2)cc1` (centres undefined), the figures for the “No. of toxic deaths” value in series [1] and in series [3] were 1 and 4, respectively. Also, the “Delta mean survival time” value in [2] is -0.1; in [8], 0.9; in series [9], -0.1.

Turning to `CCN(CC)CC(C)(C)C/N=C1\CC(c2ccc(C(F)(F)F)cc2)Cc2c1c(=O)c1cc(Cl)ccc1n2O` (centres undefined), the “Delta mean survival time” value was found to be 11.2 in [2], 13 in series [11] and 12.5 in series [4]. Besides, the “No. of cured mice” value in [10] turned out to be 3; in series [12] it was 3; in [5] it was 5; in [13], 5; in series [7], 3; in series [14], 4. Moreover, the “No. of toxic deaths” value in series [3] is reported as 2.

As for `CCCCNC(CC)C/N=C1\CC(c2ccc(C(F)(F)F)cc2)Cc2c1c(=O)c1cc(Cl)ccc1n2O` (centres undefined), the entries for the “Delta mean survival time” value in series [2] and in series [11] were 7.7 and 6, respectively. The “No. of cured mice” value in [10] turned out to be 2; in series [12], 4; in series [5], 5; in series [13], 5; in series [7], 2; in [14], 4. In addition, the “No. of toxic deaths” value in [3] was 1.

As to `CN(C)CCC/N=C1\CC(c2ccc(Cl)cc2Cl)Cc2c1c(=O)c1cc(Cl)ccc1n2O` (centres undefined), the “No. of cured mice” value came to 4 in series [10], 4 in series [12], 5 in series [5] and 5 in series [7]. Moreover, the “No. of toxic deaths” value in series [3] is 1. The “Delta mean survival time” value in series [11] was 10.6.

Turning to `CC1/C(=N\CCCN(C)C)c2c(n(O)c3ccc(Cl)cc3c2=O)CC1c1ccc(C(F)(F)F)cc1` (centres undefined), the “No. of toxic deaths” value in [1], in [3] and in series [6] was 5 in each case. The “Delta mean survival time” value in series [2] is 10.2; in series [11] it was 8.1. Further, the “No. of cured mice” value in series [7] is 2; in series [14], 5.

As to `CCc1ccc2nc3c(c(O)c2c1)/C(=N/CCCN(C)C)CC(c1ccc(C(F)(F)F)cc1)C3` (centres undefined), the “No. of toxic deaths” value in [1] turned out to be 1; in series [3] it was 4. Further, the results for the “Delta mean survival time” value in series [2], in series [8] and in [9] were 0.6, 1.4 and 1.9, respectively.

As for `CC1/C(=N\CCCN(C)C)c2c(n(O)c3ccc(Cl)cc3c2=O)CC1c1ccc(Cl)cc1Cl` (centres undefined), the “No. of cured mice” value is listed as 1 in series [10]; 1 in [12]; 5 in series [5]; 4 in series [13]; 5 in [7]; 4 in series [14]. Also, the “Delta mean survival time” value in series [15] was 2.8; in series [11], 11.1; in series [4], 16.8; in [8], 1.8.

For the compound `O=c1c2c(n(O)c3ccc(Cl)cc13)CC(c1ccc(C(F)(F)F)cc1)C/C2=N\CCCN1CCCC1` (centres undefined), the “Delta mean survival time” value in series [2] came to 10.8; in series [11] it was 11. Moreover, the “No. of cured mice” value came out at 1 in series [10]; 1 in series [12]; 5 in series [5]; 3 in [13]; 2 in series [7]; 5 in series [14]. Also, the “No. of toxic deaths” value in series [3] worked out at 4; in [6] it was 1.

Turning to `CC1/C(=N\CCCN(C)C)c2c(nc3ccc(Cl)cc3c2O)CC1c1ccc(C(F)(F)F)cc1` (stereo in doubt; cis), the “No. of cured mice” value in [10] (20 mg/kg) turned out to be 4; in [5] (160 mg/kg), 4; in [7], 5; in [14], 5. In addition, the “No. of toxic deaths” value in [3] was 1. Moreover, the “Delta mean survival time” value in series [15] (320 mg/kg) was 3.1; in series [11] (20 mg/kg), 10.7; in series [8] (640 mg/kg), 2.3; in [9] it was 3.

As to `O=c1c2c(n(O)c3ccc(Cl)cc13)CC(c1ccc(C(F)(F)F)cc1)C/C2=N\CCCNCCO` (centres undefined), the “Delta mean survival time” value in [2] came out at 10.7; in series [11], 6.4. Further, the entries for the “No. of toxic deaths” value in [3] and in [6] were 4 and 1, respectively. Also, the “No. of cured mice” value was determined as 1 in series [12]; 5 in series [5]; 4 in series [13]; 3 in series [7]; 5 in [14].

Regarding `CN(C)CCC/N=C1\CC(c2ccc(C(F)(F)F)cc2)Cc2nc3ccc(Cl)cc3c(O)c21` (centres undefined), the “No. of toxic deaths” value in [1] turned out to be 1; in [3], 3; in [6], 2. The “No. of cured mice” value in series [10] is recorded as 3; in series [12] it was 2; in series [5], 3; in series [13], 2; in [7], 5; in series [14], 5. In addition, in series [11], the “Delta mean survival time” value was 10.4.

`CCN(CC)CCCC/N=C1\CC(c2ccc(C(F)(F)F)cc2)Cc2c1c(=O)c1cc(Cl)ccc1n2O` (centres undefined): the “Delta mean survival time” value in [2] was 10.5; in series [11], 14. In addition, the “No. of cured mice” value in series [10] is 2; in series [5], 5; in series [13], 4; in series [7], 4; in series [14], 5. For the same compound, the “No. of toxic deaths” value in series [3] stood at 4.

In the case of `CCN(CC)CC(C)(C)C/N=C1\CC(c2ccc(C(F)(F)F)cc2)Cc2nc3ccc(Cl)cc3c(O)c21` (centres undefined), the “Delta mean survival time” value in series [2] was determined as 10.3; in [15], 49.6; in [11], 8.6; in series [4] it was 13.6; in series [8], 1.3. Also, the “No. of cured mice” value in series [10] is given as 2; in series [12] it was 4; in series [5], 5; in series [13] it was 4; in [7], 2; in series [14], 4.

Consider `CC1/C(=N\CCCN(C)C)c2c(nc3ccc(Cl)cc3c2O)CC1c1ccc(Cl)cc1Cl` (centres undefined), for which the “Delta mean survival time” value in series [2] was 19.9; in series [15] it was 3.9; in [11] it was 0.1; in [8], 2.9. Moreover, the “No. of cured mice” value in series [10] amounted to 3; in series [12], 3; in [5] it was 5; in series [13] it was 4; in [7] it was 4; in series [14] it was 5.

Take `CN(C)CCC/N=C1\CC(c2ccc(C(F)(F)F)cc2)Cc2nc3ccc([N+](=O)[O-])cc3c(O)c21` (centres undefined): the “Delta mean survival time” value in [2] was determined as 5.4; in series [11], 2.2; in [4], 8.9; in [9] it was 11.6. Besides, the figures for the “No. of toxic deaths” value in series [3] and in [6] were 4 and 2, respectively. Moreover, the “No. of cured mice” value is on record as 1 in [12], 4 in [5], 3 in series [13] and 1 in series [14].

`CCN(CC)CC/N=C1\CC(c2ccc(Cl)c(Cl)c2)Cc2nc3ccc(Cl)cc3c(O)c21` (centres undefined): the “Delta mean survival time” value in series [2] came out at 8; in series [15] it was 20; in [11], 9.3; in series [4], 8. Besides, the “No. of cured mice” value in series [10] is recorded as 2; in series [12], 5; in series [5], 5; in series [13] it was 3; in series [7], 4; in [14] it was 4.

Consider `CN(C)CCC/N=C1\CC(c2ccc(C(F)(F)F)cc2)Cc2c1c(=O)c1cc(Cl)ccc1n2O` (centres undefined), for which the “No. of toxic deaths” value in [1] was determined as 2; in [3] it was 5; in series [6], 3. Besides, the “No. of cured mice” value in series [10] is on record as 5; in series [12], 1; in [5], 3; in series [13], 2; in series [7], 5; in [14], 4.
